# According to publication PMC8511113 (European journal of medicinal chemistry, 2021):
# Entries after “also recorded” stand apart in the source; their conditions may differ.
# Columns and labels:
# [1] = system: MIA-induced cartilage degeneration in rat knee; test: MIA rat model of OA via IA dosing, joint histology; format: in vivo, male Sprague Dawley rats
# In short: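 Cartilage damage was induced in male Sprague Dawley rats with 2 mg MIA in 40 μl, injected into the right knee. On days 5, 12 and 19 after MIA, rats received intra-articular injections (8 per group) of vehicle, test compound (1 mg, saline suspension) or triamcinolone (0.06 mg). Naive rats (5) received no injections. Right knees were taken on day 26 for histology of the MTP, MFC, LTP and LFC surfaces and their mean. Groups were compared with vehicle by one-way ANOVA or Kruskal-Wallis with post-test, significance p<0.05.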
# [2] = In-vivo single dose oral rat pharmacokinetics; details: oral 1 mg/kg, male Lewis rats
# In short: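 Male Lewis rats, 3 per group, were fasted at least 16 h before dosing, with food returned about 4 h after. A 0.5 mg/mL suspension in 0.5% methylcellulose (400 cps) was given by gavage at 1.0 mg/kg (2 mL/kg). Jugular-catheter blood (K2EDTA) was drawn pre-dose and at 0.25–24 h. Plasma was obtained at 2200xg for 10 min, refrigerated. AUC(0-inf) came from the arithmetic mean concentration–time curve.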
# [3] = IA days 5, 12, 19, histology day 26, AQU-019 1 mg
# [4] = IA days 5, 12, 19, histology day 26, AQU-019 1 mg, Triamcinolone 0.06 mg
# [5] = IA days 5, 12, 19 after MIA, histology day 26, AQU-019 1 mg, significant
Improvement in AUC(0-infinity) over non-deuterated parent 18 [2] [%],Increase of AUC(0-t) over non-deuterated parent 18 [2] [%],Increase of Cmax over non-deuterated parent 18 [2] [%],SMILES,"Bone resorption vs Vehicle (in words) [1, 3]","Osteophyte scores/measurement vs Vehicle (in words) [1, 3]","Cartilage degeneration / chondroprotection vs Vehicle (in words) [1, 4]","Reduction in the mean loss on the LTP and LFC vs Vehicle [1, 5]","Reduction in the mean loss, mean of all surfaces vs Vehicle [1, 5] [%]","Reduction of osteophyte scores/measurement vs Vehicle ([1]; IA days 5, 12, 19, day 26, Triamcinolone 0.06 mg, P<0.05)","Reduction of bone resorption, overall mean vs Vehicle ([1]; IA days 5, 12, 19, day 26, Triamcinolone 0.06 mg, significant) [%]","Cell loss vs Vehicle (in words) ([1]; IA days 5, 12, 19, histology day 26, Triamcinolone 0.06 mg)"
64,68,17,"[2H]C([2H])(NC(=O)c1cc(C(=O)NCc2ccc(F)c(C)c2)ncn1)c1ccc(C(=O)O)cc1 [AQU-019, 4-(Dideutero-{[6-(4-fluoro-3-methyl-benzylcarbamoyl)-pyrimidine-4-carbonyl]-amino}-methyl)-benzoic acid]","trend of reduced resorption compared to Vehicle but was not statistically significant; also recorded: while reduced, was not statistically significant",no reduction in osteophyte measurement; also recorded: comparable to Vehicle control; also recorded: no effect on osteophytes measurement,significant chondroprotection,21–22%,16,,,
,,,"C[C@]12C=CC(=O)C=C1CC[C@H]1[C@@H]3C[C@@H](O)[C@](O)(C(=O)CO)[C@@]3(C)C[C@H](O)[C@@]12F [Triamcinolone, reference compound]",,,no reductions in cartilage degeneration,,,40–47%,43,no significant reductions in cell loss
